Source: PubChem BioAssay
Sampled rows, rich in hits. Any-hit rate of the full collection: about 12%.
ABCG2 inh = blocks JC-1 efflux by human ABCG2 transporter | inhibition, % at 6.6 µM | IgMXP3 cells, flow cytometry | AID 1325 | Q9UNQ0 | 0.1% of 190,000 active;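 active = inhibition above 80%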;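 also: 0% = DMSO and 100% = nicardipine control wells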
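System: two drug-resistant human cell lines, ABCG2 and ABCB1; controls: nicardipine high and DMSO low controls; times: 10 min exposure at 25 °C with rotation, no wash; detection: flow cytometry of retained JC-1 fluorescence; read-out basis: percent efflux inhibition, scaled nicardipine 100% to DMSO 0%; doses: one concentration, 6.6 µM final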
WT yeast gro inh = growth inhibition of WT yeast, mitochondrial fusion screen | 2.1% of 190,000 active | mitochondrial fusion phenotypic screen, WT strain | inhibition, % at 10 µM; in the data active = inhibition above about 58%; tested in S. cerevisiae
RAM network inh = blocks the yeast RAM network; S. cerevisiae dse1pr::URA3 reporter, 5-FOA growth OD615, 2 d; analog-sensitive cbk1-as2 kinase mutant strain; inhibition, % at 50 µM; 1.8% of 190,000 active;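 active = inhibition above a set limit, 3 SD over mean compound inhibition, cut at about 8.4% in these data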;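 also: 0% = DMSO-only wells with no growth and 100% = 10 µM 1-NA-PP1 full growth; inhibition rescues growth on 5-FOA so higher OD means more RAM inhibition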
ABCB1 block = inhibitors of human ABCB1 transporter, ABCG2 counter-screen. CCRF-Adr cells, JC-1 efflux, flow cytometry. inhibition, % at 6.6 µM. 0.067% of 190,000 active; in the data active = inhibition above about 40%;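 also: 0% = vehicle and 100% = reference inhibitor; higher value means more JC-1 retained so stronger ABCB1 efflux block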
L major viab = inhibitors of Leishmania major promastigote growth | Leishmania major promastigotes, resazurin fluorescence viability | inhibition, % at 10 µM | 9% of 200,000 active; in the data active = inhibition above about 50%;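 also: promastigotes grown with compound for 44 hours at 28 °C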
An asterisk follows results filed as active; . = no result shown.

SMILES | ABCG2 inh | WT yeast gro inh | RAM network inh | ABCB1 block | L major viab
Cc1ccc(NC(=O)c2ccccc2NS(=O)(=O)c2ccc(Cl)s2)cc1 | 23 | 82* | 0 | 2 | 53*
Cc1c(C(N)=O)sc2ncn(CC(=O)N3CCC(C)CC3)c(=O)c12 | 1 | -1 | 0 | 0 | -3
CCN1CCCC1CNC(=O)c1cc2c(-c3ccc(Cl)cc3)nn(C)c2s1 (stereo not drawn) | 4 | 13 | 2 | 0 | 100*
COc1ccccc1Oc1ccc(Oc2ccccc2OC)cc1 | 1 | 17 | 3 | 0 | 3
CC1CCCN(C(=S)Nc2ccc(Nc3ccccc3)cc2)C1 (stereo not drawn) | 30 | 35 | 9.3* | 3 | 16
CC1=NN(c2ccccc2)C(=O)/C1=C/c1cc2cc(C)ccc2nc1N1CCCCC1 | -2 | 71* | 1 | 0 | 90*
Cc1ccc2nc(SC(C(=O)Nc3ccc(F)cc3)c3ccccc3)[nH]c2c1 (stereo not drawn) | 9 | 60* | 1 | 1 | 11
CC(=O)NC1(c2ccccc2)CCN(CC(=O)N2CCC(C)CC2)CC1 | 2 | -11 | 0 | 1 | -3
COc1ccccc1CN(Cc1cc2cc(C)ccc2[nH]c1=O)Cc1nnnn1CC1CCCO1 (stereo not drawn) | 20 | 0 | 2 | 2 | 30
Fc1ccc(/C=N/Nc2nc3ccccc3[nH]2)cc1F | 1 | 3 | 1 | 0 | 90*
CCN(CC)CCC(C)OC(c1ccccc1)c1ccccc1 (stereo not drawn) | 2 | 4 | -1 | 0 | 100*
CCN(CC)c1ccc(NC(=O)c2ccc(=O)[nH]c2)cc1S(=O)(=O)Nc1ccccc1OC | 0 | 24 | 1 | 0 | 1
CCOc1ccc(NC(=S)NCCCn2ccnc2)cc1 | 12 | -3 | -2 | 0 | 83*
CCCCc1c(C)c(C#N)c2nc3ccccc3n2c1Cl | -3 | 24 | 4 | 0 | 100*
Cc1ccc(/C=N/n2cc(-c3ccccc3)[nH]c2=S)s1 | -1 | 68* | 7 | -1 | 25
O=C(CNCC1(N2CCOCC2)CCCCC1)Nc1ccc(Cl)cc1 | -1 | -2 | 1 | 0 | 18
Cc1onc(-c2ccccc2)c1C(=O)NC(=S)NNC(=O)c1ccc(O)cc1O | -6 | 28 | 1 | -2 | 92*
O=C(CCSc1nc2ccccc2s1)N/N=C/c1c(O)ccc2ccccc12 | -9 | -16 | 3 | -1 | 58*
COc1cccc(CN2CCN(Cc3ccc(OC)c(OC)c3)CC2CCO)c1 (stereo not drawn) | 3 | 0 | 1 | 2 | 1
COc1ccccc1CNC(=O)c1cc2c(=O)[nH]c3ccccc3c2n1C | 6 | -16 | 1 | 1 | -1
CCC(C)OC(=O)C1=C(C)OC23OC(N)=C(C#N)C12C(=O)c1ccccc13 (stereo not drawn) | -1 | 2 | 4 | 1 | 86*
CN1C(=O)C(Cl)(Cl)C(=O)c2ccccc21 | 4 | -2 | 1 | 1 | -15
CCOC(=O)c1c(N)n(C2CC(C)(C)NC(C)(C)C2)c2nc3ccccc3nc12 | 3 | -6 | 0 | 1 | 83*
O=C(Nc1ccc2c(c1)OCO2)C(c1ccccc1)N1CCN(C(=O)c2ccco2)CC1 (stereo not drawn) | 0 | 2 | 0 | 0 | 2
O=C(/C=C/c1ccccc1)NCCSc1ccc(Cl)cc1 | 21 | 14 | 2 | 0 | -6
SMILES | ABCG2 inh | WT yeast gro inh | RAM network inh | ABCB1 block | L major viab
CCOc1ccc(NC(=O)CC2C(=O)N(C)C(=S)N2CCCc2ccccc2)cc1 (stereo not drawn) | -4 | 14 | 6 | -1 | 78*
O=C(O)CN=C(NS(=O)(=O)c1ccccc1)c1ccccc1 | 4 | -9 | 1 | 1 | 1
O=C(Cc1ccccc1F)Nc1nc(-c2cccnc2)cs1 | 6 | 0 | 4 | 1 | 52*
COc1cc(NC(=O)C2CC2)c(OC)cc1NC(=O)CCC(=O)NC1CCN(Cc2ccccc2)CC1 | 0 | -2 | 2 | 0 | -6
COC(=O)Nc1ccc(S(=O)(=O)N2CCCC(C(=O)N3CC(C)OC(C)C3)C2)cc1 (stereo not drawn) | 1 | -3 | 1 | 1 | -6
COc1ccc(S(=O)(=O)c2c(N)n(Cc3ccco3)c3nc4ccccc4nc23)cc1 | . | 1 | 6 | . | 72*
CC(C)(C)c1[nH]nc2c1C(Cc1ccccc1)C(C#N)=C(N)O2 (stereo not drawn) | 2 | 18 | 0 | 0 | 3
Cc1ccc(/C=N/N2CCN(c3ccncc3S(=O)(=O)N3CCCCC3)CC2)cc1 | 7 | 6 | 3 | 2 | 67*
CCC(Oc1cc(Cl)ccc1Cl)C(=O)NN1C(=O)C2C3CCC(C3=C(C)C)C2C1=O (stereo not drawn) | 1 | 19 | 3 | 1 | 98*
c1ccc2c(c1)OCC(c1csc3ncnc(N4CCCCC4)c13)O2 (stereo not drawn) | 1 | 36 | 1 | 0 | 6
CCOC(=O)c1c(CN(C)C)n(C)c2ccc(OC(C)=O)cc12 | 3 | 3 | -1 | 0 | 67*
CC(C)(C)c1ccccc1NC(=S)NC1CCCCC1 | 0 | 66* | 6 | 0 | 19
C=CCNC(=O)COC(=O)c1ccc(Sc2nncn2C)c([N+](=O)[O-])c1 | 1 | 7 | 0 | 0 | -8
COc1cc(NS(=O)(=O)c2ccc(Br)cc2)c(OC)cc1NC(=O)c1ccco1 | -1 | 8 | 4 | 0 | 91*
C[C@]1(C(=O)NCCCNc2ncc(C(F)(F)F)cc2Cl)C=C[C@@H](Cc2ccccc2)N1C(=O)c1ccccc1 | 5 | 75* | 5 | 3 | 17
C=CCSc1nnc(NC(=O)c2nc(SCC)ncc2Cl)s1 | 31 | 4 | 8.4* | 2 | -8
COc1ccc(C(=O)Nc2nc(-c3ccc([N+](=O)[O-])cc3)c(-c3ccccc3)s2)cc1 | . | . | . | . | 68*
Cc1ccc(-c2cc(-c3n[nH]c(=S)n3C)c3ccccc3n2)cc1 | -1 | 70* | 1 | -1 | 5
O=C(CSc1nnc(-c2cccnc2)s1)Nc1cccc(C(=O)O)c1 | 1 | -6 | 10* | 0 | -4
CCCCOC(=O)/C=C/c1c(C)[nH]c(=O)[nH]c1=O | 15 | 9 | 0 | 1 | 52*
COc1ccc(NC(=O)c2ccc(Oc3ncccn3)cc2)cc1 | 3 | 3 | 2 | 0 | 0
Cc1ccc2[nH]c(=O)c(CN(CCCN3CCOCC3)Cc3nnnn3C3CCCC3)cc2c1 | -1 | -17 | 0 | 0 | 4
Cc1ccc(Cl)cc1N1CCN(C(=O)c2ccc(NS(=O)(=O)c3c(C)noc3C)cc2)CC1 | 1 | -20 | 4 | 0 | 96*
Cc1cc(C)cc(N2CCCn3c2nc2c3c(=O)n(CC(=O)OCc3ccccc3)c(=O)n2C)c1 | 2 | -4 | 1 | 1 | 30
Cc1ccc(NC(=O)CSc2nnc(-c3cccnc3)n2CCN2CCCCC2)cc1 | 3 | -4 | 0 | . | -4
OCCN1CCN(C(=S)Nc2ccc(Oc3ccccc3)cc2)CC1 | 4 | -1 | -1 | 1 | -5
CC(C)=CC(=O)OCc1cc([N+](=O)[O-])cc2c1OCOC2 | 13 | -1 | 5 | 1 | 12
Cc1ccc(S(=O)(=O)Nc2ccc(O)c(Sc3ncn[nH]3)c2)cc1 | 1 | -8 | 1 | 0 | -1
